Measurements from different studies.
Protocols differ between the studies behind these lines.

| Compound | system | setting | endpoint | value |
| --- | --- | --- | --- | --- |
| Cc1c(-c2ccccc2)cccc1N1C(=O)c2cc(CN[C@H](C(=O)O)C(C)O)c(OCc3cccc(C#N)c3)cc2C1=O (stereo partly drawn) | Sprague-Dawley rat, plasma | intravenous, 5 mg/kg | clearance | 5.66 mL/min/kg |
| COc1ccc2c(Cc3ccccc3F)c3n(c(=O)c2c1OC)CCc1cc2c(cc1-3)OCO2 | rat, plasma | intravenous, 5 mg/kg | clearance | 3.67 mL/min/kg |
| O=C(c1cc(Cc2n[nH]c(=O)c3ccccc23)ccc1F)N1CCN(C(=O)C2CC2)CC1 | female Sprague-Dawley rat, plasma | intravenous | clearance | 2.22 mL/min |
| Oc1c(Br)cc(Cl)c2cccnc12 | Sprague-Dawley rat, plasma | subcutaneous, 10 mg/kg | CL/F | 31.7 mL/min/kg |
| COc1ccc(C(C)=O)c(O)c1 | male Sprague-Dawley rat, plasma | oral, 100 mg/kg | CL/F | 44.2 mL/min/kg |
| N#Cc1ccc(Nc2nc(N)cc(Oc3c(F)cc(-c4ccc(C#N)cc4)cc3F)n2)cc1 | Sprague-Dawley rat, plasma | intravenous, 1 mg/kg | clearance | 54.6 mL/min/kg |
| Oc1cc(O)cc(-c2cc3ccc(O)cc3o2)c1 | male rat, plasma | intravenous, 5 mg/kg | clearance | 89.5 mL/min/kg |
| COCCOC(=O)C1=C(C)NC(C)=C(C(=O)OC(C)C)C1c1cccc([N+](=O)[O-])c1 (stereo not drawn) | male Sprague-Dawley rat, plasma | oral, 12 mg/kg | CL/F | 0.0943 mL/min/kg |
| C#Cc1cccc(Nc2ncnc3cc(OCCOC)c(OCCOC)cc23)c1 | male Sprague-Dawley rat, plasma | oral, 12 mg/kg, single dose | CL/F | 22 mL/min/kg |
| CC[C@H](C)[C@H](NC(=O)[C@H](Cc1ccccc1)NC(=O)[C@H](CCC(=O)O)NC(=O)[C@H](CCCNC(=N)N)NC(=O)[C@H](C)NC(=O)[C@H](C)NC(=O)[C@H](CCC(N)=O)NC(=O)[C@H](CCC(=O)O)NC(=O)[C@H](CCC(=O)O)NC(=O)[C@H](CC(C)C)NC(=O)[C@H](Cc1ccc(O)cc1)NC(=O)[C@H](CO)NC(=O)[C@H](CO)NC(=O)[C@@H](NC(=O)[C@H](CC(=O)O)NC(=O)[C@H](CO)NC(=O)[C@@H](NC(=O)[C@H](Cc1ccccc1)NC(=O)[C@@H](NC(=O)CNC(=O)[C@H](CCC(=O)O)NC(=O)[C@H](C)NC(=O)CCc1c[nH]cn1)[C@@H](C)O)[C@@H](C)O)C(C)C)C(=O)N[C@@H](C)C(=O)N[C@@H](Cc1c[nH]c2ccccc12)C(=O)N[C@@H](CC(C)C)C(=O)N[C@H](C(=O)N[C@@H](CCCNC(=N)N)C(=O)NCC(=O)N[C@@H](CCCNC(=N)N)C(=O)N[C@@H](CCCCNC(=O)COCCOCCNC(=O)COCCOCCNC(=O)CC[C@H](NC(=O)CCCCCCCCCCCCCCCCC(=O)O)C(=O)O)C(=O)O)C(C)C | rat, plasma | subcutaneous, 20 nmol/kg | CL/F | 0.145 mL/min/kg |
| Oc1c(-n2ccnn2)cnn1-c1cc(N2CCOCC2)ncn1 | male rat, blood | intravenous, 5 mg/kg | clearance | 18.3 mL/min/kg |
| CCCC[C@@H]1NC(=O)[C@H](Cc2ccc(O)cc2)NC(=O)[C@@H]2CCCN2C(=O)[C@H](CC(=O)O)NC(=O)[C@H](C)NC(=O)[C@H](Cc2ccccc2)NC(=O)[C@@H]2CSCCC(=O)N3CN(CN(C3)C(=O)CCSC[C@@H](C(=O)N[C@@H](C)C(N)=O)NC1=O)C(=O)CCSC[C@H](NC(C)=O)C(=O)N[C@@H](CC(C)(C)C)C(=O)N1CCC[C@H]1C(=O)N[C@@H](CCC(=O)O)C(=O)N[C@H](CCCCNC(=O)CCc1cn(CCOCCOCCOCCOCCOCCOCCOCCOCCOCCOCCNC(=O)c3cc(C(=O)NCCOCCOCCOCCOCCOCCOCCOCCOCCOCCOCCn4cc(CCC(=O)NCCCC[C@H]5NC(=O)[C@H](CCC(=O)O)NC(=O)[C@@H]6CCCN6C(=O)[C@H](CC(C)(C)C)NC(=O)[C@@H](NC(C)=O)CSCCC(=O)N6CN7CN(C6)C(=O)CCSC[C@H](NC(=O)[C@H](Cc6ccc(O)cc6)NC(=O)[C@@H]6CCCN6C5=O)C(=O)N[C@@H](Cc5ccccc5)C(=O)N[C@@H](C)C(=O)N[C@@H](CC(=O)O)C(=O)N5CCC[C@H]5C(=O)N[C@@H](Cc5ccc(O)cc5)C(=O)N[C@@H](CCCC)C(=O)N[C@H](C(=O)N[C@@H](C)C(N)=O)CSCCC7=O)nn4)cc(C(=O)NCCOCCOCCOCCOCCOCCOCCOCCOCCOCCOCCn4cc(CCC(=O)N[C@H]5CSCCC(=O)N6CN7CN(C6)C(=O)CCSC[C@H](NC(=O)[C@@H](CC(=O)O)NC(=O)[C@H](Cc6cccc8ccccc68)NC(=O)[C@@H]6CCCN6C5=O)C(=O)N[C@@H](CCSC)C(=O)N[C@@H](CCCCNC(=N)N)C(=O)N[C@@H](CC(=O)O)C(=O)N[C@@H](Cc5c[nH]c6ccccc56)C(=O)N[C@@H](CO)C(=O)N[C@@H]([C@@H](C)O)C(=O)N5CCC[C@H]5C(=O)N5C[C@H](O)C[C@H]5C(=O)N[C@@H](Cc5c[nH]c6ccccc56)C(=O)N[C@H](C(N)=O)CSCCC7=O)nn4)c3)nn1)C(=O)N1CCC[C@H]1C(=O)N[C@@H](Cc1ccc(O)cc1)C(=O)N2 | rat, plasma | intravenous, 2 mg/kg | clearance | 9.2 mL/min/kg |
